Results from ChEMBL document CHEMBL3045347, “Natural products-based insecticidal agents 5. Design, semisynthesis and insecticidal activity of novel 4'-substituted benzenesulfonate derivatives of 4-deoxypodophyllotoxin against Mythimna separata Walker in vivo” (2010).
Calls of active or inactive are those of the source. The rule behind the calls is not given here.

Tests used:
Mythimna separata [1] = test: In vivo insecticidal activity against pre-third-instar larval stage of Mythimna separata (Oriental armyworm) in corn leaves assessed as induction of loss of body liquid at 1 mg/ml treated for 3 secs before larval infestation on corn leaves measured after 48 hr by leaf-dipping method; assay type: functional, organism-based
How it was run: (§1)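 Leaf-dipping bioassay on pre-third-instar Mythimna separata larvae, with compounds applied at 1 mg/mL. Toosendanin, a commercial insecticide from Melia azedarach, served as the positive control.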

Mythimna separata [2] = test: In vivo insecticidal activity against pre-third-instar larval stage of Mythimna separata (Oriental armyworm) in corn leaves assessed as induction of larval immobility at 1 mg/ml treated for 3 secs before larval infestation on corn leaves measured after 48 hr by leaf-dipping method; assay type: functional, organism-based; how it was run: as §1
Mythimna separata [3] = test: In vivo insecticidal activity against pre-third-instar larval stage of Mythimna separata (Oriental armyworm) in corn leaves assessed as reduction in larval movement at 1 mg/ml treated for 3 secs before larval infestation on corn leaves measured after 24 hr by leaf-dipping method; assay type: functional, organism-based; how it was run: as §1
Mythimna separata [4] = test: In vivo insecticidal activity against pre-third-instar larval stage of Mythimna separata (Oriental armyworm) in corn leaves assessed as corrected mortality rate at 1 mg/ml treated for 3 secs before larval infestation on corn leaves measured after 30 days by leaf-dipping method; assay type: functional; conditions: 720 h; how it was run: as §1
Mythimna separata [5] = test: In vivo insecticidal activity against pre-third-instar larval stage of Mythimna separata (Oriental armyworm) in corn leaves assessed as corrected mortality rate at 1 mg/ml treated for 3 secs before larval infestation on corn leaves measured after 20 days by leaf-dipping method; assay type: functional; conditions: 480 h; how it was run: as §1
Mythimna separata [6] = test: In vivo insecticidal activity against pre-third-instar larval stage of Mythimna separata (Oriental armyworm) in corn leaves assessed as corrected mortality rate at 1 mg/ml treated for 3 secs before larval infestation on corn leaves measured after 10 days by leaf-dipping method; assay type: functional; conditions: 240 h; how it was run: as §1
Mythimna separata [7] = test: In vivo insecticidal activity against pre-third-instar larval stage of Mythimna separata (Oriental armyworm) in corn leaves assessed as induction of molting to abnormal pupae at 1 mg/ml treated for 3 secs before larval infestation on corn leaves measured after 48 hr by leaf-dipping method; assay type: functional, organism-based; how it was run: as §1
Mythimna separata [8] = test: In vivo insecticidal activity against pre-third-instar larval stage of Mythimna separata (Oriental armyworm) in corn leaves assessed as inhibition of adult emergence at 1 mg/ml treated for 3 secs before larval infestation on corn leaves by leaf-dipping method; assay type: functional, organism-based; how it was run: as §1
Mythimna separata [9] = test: In vivo insecticidal activity against pre-third-instar larval stage of Mythimna separata (Oriental armyworm) in corn leaves assessed as inhibition of larval pupation at 1 mg/ml treated for 3 secs before larval infestation on corn leaves by leaf-dipping method; assay type: functional, organism-based; how it was run: as §1

Row | Compound | Activity (Mythimna separata [1]) | Activity (Mythimna separata [2]) | Activity (Mythimna separata [3]) | mortality at 1000 µg/mL (Mythimna separata [4]) | mortality at 1000 µg/mL (Mythimna separata [5]) | mortality at 1000 µg/mL (Mythimna separata [6]) | Activity (Mythimna separata [7]) | Activity (Mythimna separata [8]) | Activity (Mythimna separata [9])
1 | COc1cc([C@@H]2c3cc4c(cc3C[C@H]3COC(=O)[C@@H]32)OCO4)cc(OC)c1OS(=O)(=O)c1ccc(C)cc1 | Active | Active | Active | 21.4% | 10.3% | 3.3% | Active | Active | Active
2 | COc1cc([C@@H]2c3cc4c(cc3C[C@H]3COC(=O)[C@@H]32)OCO4)cc(OC)c1OS(=O)(=O)c1ccccc1 | Active | Active | Active | 35.7% | 13.8% | 16.7% | Active | Active | Active
3 | COc1cc([C@@H]2c3cc4c(cc3C[C@H]3COC(=O)[C@@H]32)OCO4)cc(OC)c1OS(=O)(=O)c1cccc([N+](=O)[O-])c1 | Active | Active | Active | 60.7% | 27.6% | 26.7% | Active | Active | Active
4 | COc1cc([C@@H]2c3cc4c(cc3C[C@H]3COC(=O)[C@@H]32)OCO4)cc(OC)c1OC [DESOXYPODOPHYLLOTOXIN] | Active | Active | Active | 39.3% | 20.7% | 16.7% | Active | Active | Active
5 | COc1cc([C@@H]2c3cc4c(cc3C[C@H]3COC(=O)[C@@H]32)OCO4)cc(OC)c1OS(=O)(=O)c1ccc(Br)cc1 | Active | Active | Active | 50% | 31% | 20% | Active | Active | Active
6 | COc1ccc(S(=O)(=O)Oc2c(OC)cc([C@@H]3c4cc5c(cc4C[C@H]4COC(=O)[C@@H]43)OCO5)cc2OC)cc1 | Active | Active | Active | 46.4% | 37.9% | 33.3% | Active | Active | Active
7 | COc1cc([C@@H]2c3cc4c(cc3C[C@H]3COC(=O)[C@@H]32)OCO4)cc(OC)c1OS(=O)(=O)c1ccc(Cl)c([N+](=O)[O-])c1 | Active | Active | Active | 42.9% | 20.7% | 3.3% | Active | Active | Active
8 | CC(=O)O[C@@H]1C[C@H](O)[C@@]23CO[C@@H](O)[C@]1(C)[C@@H]2C[C@@H](O)[C@]1(C)[C@@H]3C(=O)[C@H](OC(C)=O)[C@@]2(C)[C@H](c3ccoc3)C[C@H]3O[C@]321 [TOOSENDANIN] |  |  |  | 46.4% | 34.5% | 30% |  |  | 
9 | COc1cc([C@@H]2c3cc4c(cc3C[C@H]3COC(=O)[C@@H]32)OCO4)cc(OC)c1O [4'-DEMETHYLDEOXYPODOPHYLLOTOXIN] | Active | Active | Active | 21.4% | 13.8% | 10% | Active | Active | Active
10 | CCc1ccc(S(=O)(=O)Oc2c(OC)cc([C@@H]3c4cc5c(cc4C[C@H]4COC(=O)[C@@H]43)OCO5)cc2OC)cc1 | Active | Active | Active | 35.7% | 27.6% | 13.3% | Active | Active | Active
11 | COc1cc([C@@H]2c3cc4c(cc3C[C@H]3COC(=O)[C@@H]32)OCO4)cc(OC)c1OS(=O)(=O)c1ccc(Cl)cc1 | Active | Active | Active | 25% | 10.3% | 10% | Active | Active | Active
